Reference: ChEMBL document CHEMBL1140145, “Identification of non-nucleoside DNA synthesis inhibitors of vaccinia virus by high-throughput screening” (J Med Chem, 2008)
Active and inactive are the calls of the source. The calls are words filed in the database; no cut-off is given here.

Tests used:
Vaccinia virus [1] = assay: Antiviral activity against Vaccinia virus WR in BSC1 cells assessed as protection from virus-induced lysis of cell monolayer after 20 hrs; type: functional, organism-based; conditions: Orthopoxvirus vaccinia, BSC-1, 20 h
Vaccinia virus [2] = assay: Antiviral activity against Vaccinia virus WR in BSC1 cells assessed as reduction in plaque formation after 20 hrs; type: functional, organism-based; conditions: Orthopoxvirus vaccinia, BSC-1, 20 h
[3] = Cytotoxicity against african green monkey BSC1 cells after 20 hrs WST-1 based assay; type: cell-based, BSC-1; conditions: chlorocebus aethiops, read-out: TC50
Outline: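 Uninfected BS-C-1 cells in phenol red-free medium, seeded 5000 (20 h), 1000 (3-day) or 200 (5-day) cells/well, exposed next day to compound in two-fold serial dilutions (top 200 µM; 1% DMSO final) at 37°C. WST-1 added 30 min, A450 read. Triplicates; percent cytotoxicity vs DMSO fitted four-parameter sigmoidal for TC50.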

Vaccinia virus [4] = assay: Antiviral activity against Vaccinia virus WR in BSC1 cells assessed as retention of antiviral potency by measuring exogenous double stranded DNA trapping; type: functional, organism-based; conditions: Orthopoxvirus vaccinia, BSC-1
Vaccinia virus [5] = assay: Inhibition of Vaccinia virus DNA synthesis in by rapid plate assay; type: functional, organism-based; conditions: Orthopoxvirus vaccinia

## COC(=O)c1c(NC(=O)c2ccc(OC)cc2)sc2c1CCN(C(C)C)C2
Vaccinia virus [1]
  EC50: 40 µM
Vaccinia virus [2]
  EC50: 25 µM
[3]
  CC50 at 20 h: 87 µM
Vaccinia virus [4]
  Activity: inactive

## O=C1NC(=S)N(c2ccccc2)C(=O)/C1=C\C=C\c1ccco1
Vaccinia virus [5]
  IC50: 143 µM
Vaccinia virus [2]
  EC50: 50 µM
[3]
  CC50 at 20 h: > 200 µM

## CCOC(=O)c1c(NC(=O)/C=C/C(=O)O)sc(C)c1-c1ccccc1
Vaccinia virus [1]
  EC50: 30 µM
Vaccinia virus [5]
  IC50: 374 µM
Vaccinia virus [2]
  EC50: 25 µM
[3]
  CC50 at 20 h: 159 µM
Vaccinia virus [4]
  Activity: Active

## Oc1ccc(C2(c3ccc(O)cc3)CCCC2)cc1
Vaccinia virus [5]
  IC50: 71 µM
Vaccinia virus [2]
  EC50: 75 µM
[3]
  CC50 at 20 h: 35 µM

## CCN1CCN(CCCNC(=O)c2ccc3c(c2)NC(=O)/C(=C\C(=O)c2ccc(OC)cc2)N3)CC1
Vaccinia virus [5]
  IC50: 36 µM
[3]
  CC50 at 20 h: > 200 µM

## C=C1C(C(=O)NCc2ccco2)C1C(=O)NCc1ccco1 (centres undefined)
Vaccinia virus [5]
  IC50: 272 µM
[3]
  CC50 at 20 h: > 200 µM

## Cc1nc2ccccc2c2oc(C(=O)NCCN(C)C3CCCCC3)cc12
Vaccinia virus [1]
  EC50: 41 µM
Vaccinia virus [2]
  EC50: 25 µM
[3]
  CC50 at 20 h: 143 µM
Vaccinia virus [4]
  Activity: inactive

## CN(C)CCOC(=O)c1ccc2[nH]c3c(c2c1)CSCC3 [TIPINDOLE]
Vaccinia virus [5]
  IC50: 115 µM
Vaccinia virus [2]
  EC50: 100 µM
[3]
  CC50 at 20 h: > 200 µM

## O=C(O)C1Nc2ccccc2C2C=CCC12 (centres undefined)
Vaccinia virus [5]
  IC50: > 400 µM
[3]
  CC50 at 20 h: > 200 µM

## COc1ccc2c(C)nc(NC(=N)/N=C(\C)c3ccccc3C(=O)O)nc2c1
Vaccinia virus [5]
  IC50: 13 µM
Vaccinia virus [2]
  EC50: 50 µM
[3]
  CC50 at 20 h: 164 µM

## CC(C)c1ccc(C2Nc3ccc(C(=O)O)cc3C3C=CCC32)cc1 (centres undefined)
Vaccinia virus [5]
  IC50: 100 µM
Vaccinia virus [2]
  EC50: 100 µM
[3]
  CC50 at 20 h: > 200 µM

## CCN1/C(=C/c2ccc3ccccc3[n+]2CC)Sc2cc(NC(C)=O)ccc21
Vaccinia virus [5]
  IC50: 15 µM
Vaccinia virus [2]
  EC50: 200 µM
[3]
  CC50 at 20 h: > 200 µM

## CCOC(=O)c1cc(-c2ccccc2)n(-c2ccc(C(=O)O)cc2)c1C
Vaccinia virus [5]
  IC50: 120 µM
Vaccinia virus [2]
  EC50: 100 µM
[3]
  CC50 at 20 h: > 200 µM

## CN(C)CCNC(=O)c1cc2c(s1)-c1ccc(Cl)cc1SC2
Vaccinia virus [5]
  IC50: 37 µM
Vaccinia virus [2]
  EC50: 5 µM
[3]
  CC50 at 20 h: 3.9 µM

## CCN(CC)Cn1nc2c3c(cccc3c1=O)-c1ccccc1-2
Vaccinia virus [1]
  EC50: 14 µM
Vaccinia virus [5]
  IC50: 25 µM
Vaccinia virus [2]
  EC50: 25 µM
[3]
  CC50 at 20 h: 133 µM
Vaccinia virus [4]
  Activity: inactive

## O=C1N=C(Nc2cccc(C(=O)O)c2)S/C1=C\c1ccc(-c2ccc(C(=O)O)cc2)o1
Vaccinia virus [5]
  IC50: 30 µM
[3]
  CC50 at 20 h: > 200 µM

## CN(C)CC(O)Cn1c2ccc(Cl)cc2c2cc(Cl)ccc21 (centres undefined)
Vaccinia virus [5]
  IC50: 12 µM
Vaccinia virus [2]
  EC50: 10 µM
[3]
  CC50 at 20 h: 17 µM

## CN(C)/C=C/C=C1C(=O)CCCC1=O
Vaccinia virus [5]
  IC50: 86 µM
[3]
  CC50 at 20 h: > 200 µM

## Cc1cc2c(cc3c(=O)n(CC(=O)NCCN4CCOCC4)ncn32)s1
Vaccinia virus [1]
  EC50: 23 µM
Vaccinia virus [2]
  EC50: 25 µM
[3]
  CC50 at 20 h: 100 µM
Vaccinia virus [4]
  Activity: inactive

## S=c1nc(-c2ccco2)c2c(=S)[nH]c(=S)[nH]c2[nH]1
Vaccinia virus [5]
  IC50: 142 µM
[3]
  CC50 at 20 h: > 200 µM

## O=C(O)c1ccc2c(c1)NC(=O)C(CSCc1ccccc1Cl)N2 (centres undefined)
Vaccinia virus [5]
  IC50: 450 µM
[3]
  CC50 at 20 h: > 200 µM

## C/N=C1/c2c(C)c3cc(OC)ccc3n2CCN1C
Vaccinia virus [5]
  IC50: 89 µM
Vaccinia virus [2]
  EC50: 75 µM
[3]
  CC50 at 20 h: > 200 µM

## O=C(/C=C/c1ccco1)/C=C/c1ccco1
Vaccinia virus [5]
  IC50: 25 µM
Vaccinia virus [2]
  EC50: 75 µM
[3]
  CC50 at 20 h: > 200 µM

## N#CC1=C(SCc2ccccc2)SC(c2ccccc2O)NC1=O (centres undefined)
Vaccinia virus [5]
  IC50: 250 µM
Vaccinia virus [2]
  EC50: 150 µM
[3]
  CC50 at 20 h: > 200 µM

## CN(C)Cc1ccc2ccc3cccc4ccc1c2c34
Vaccinia virus [1]
  EC50: 25 µM
Vaccinia virus [2]
  EC50: 10 µM
[3]
  CC50 at 20 h: 20 µM
Vaccinia virus [4]
  Activity: inactive

## c1ccc(CNc2ccc3c(ccc4c5ccccc5[nH]c34)n2)cc1
Vaccinia virus [5]
  IC50: 114 µM
Vaccinia virus [2]
  EC50: 10 µM
[3]
  CC50 at 20 h: 26 µM

## CCN1C(=O)/C(=C\C=C\c2ccco2)C(=O)NC1=S
Vaccinia virus [5]
  IC50: 160 µM
Vaccinia virus [2]
  EC50: 12 µM
[3]
  CC50 at 20 h: 72 µM

## Nc1[nH]c(=S)sc1C(=O)Nc1nccs1
Vaccinia virus [5]
  IC50: 41 µM
[3]
  CC50 at 20 h: > 200 µM

## c1ccc2nc3c(nc2c1)c1ccccc1n3CCN1CCOCC1
Vaccinia virus [5]
  IC50: 28 µM
Vaccinia virus [2]
  EC50: 30 µM
[3]
  CC50 at 20 h: 72 µM

## CN1CCN(c2cc(-c3ccc(F)cc3)nc(-c3ccccc3)n2)CC1
Vaccinia virus [1]
  EC50: 12 µM
Vaccinia virus [2]
  EC50: 6 µM
[3]
  CC50 at 20 h: 23 µM
Vaccinia virus [4]
  Activity: inactive

## CN(C)CCCNc1c2c(nc3ccccc13)CCC2
Vaccinia virus [5]
  IC50: 32 µM
Vaccinia virus [2]
  EC50: 50 µM
[3]
  CC50 at 20 h: 172 µM

## OCC(O)Cn1c2ccc(Br)cc2c2cc(Br)ccc21 (centres undefined)
Vaccinia virus [1]
  EC50: 23 µM
Vaccinia virus [2]
  EC50: 10 µM
[3]
  CC50 at 20 h: 29 µM
Vaccinia virus [4]
  Activity: inactive

## Cc1ccc(C)n1-c1cccc(C(=O)O)c1
Vaccinia virus [5]
  IC50: 100 µM
[3]
  CC50 at 20 h: > 200 µM

## O=C1/C(=C/c2ccc(Br)o2)CC/C1=C\c1ccc(Br)o1
Vaccinia virus [5]
  IC50: 95 µM
[3]
  CC50 at 20 h: > 200 µM

## CN(C)CCN(C(=O)c1ccco1)c1nc2cc3c(cc2s1)OCO3
Vaccinia virus [5]
  IC50: 29 µM
Vaccinia virus [2]
  EC50: 100 µM
[3]
  CC50 at 20 h: > 200 µM

## Cc1c(C)n(CCN(C)C)c2ccc(C(=O)OCCN(C)C)cc12 [AMINDOCATE]
Vaccinia virus [5]
  IC50: 26 µM
Vaccinia virus [2]
  EC50: 75 µM
[3]
  CC50 at 20 h: > 200 µM

## CC1=NN(c2ccccc2)C(=O)/C1=C\c1cn(CC(O)CN2CCCCC2)c2ccccc12 (centres undefined)
Vaccinia virus [5]
  IC50: 24 µM
Vaccinia virus [2]
  EC50: 25 µM
[3]
  CC50 at 20 h: 79 µM

## COc1ccc2c(C)nc(N/C(N)=N/C(C)=O)nc2c1
Vaccinia virus [5]
  IC50: 16 µM
Vaccinia virus [2]
  EC50: 40 µM
[3]
  CC50 at 20 h: 90 µM

## COC(=O)C(C(=O)OC)C(Nc1ccccc1)c1ccccc1 (centres undefined)
Vaccinia virus [5]
  IC50: 638 µM
[3]
  CC50 at 20 h: > 200 µM

## C[n+]1ccc(/C=C/c2ccc3c(c2)OCO3)c2ccccc21
Vaccinia virus [5]
  IC50: 24 µM
Vaccinia virus [2]
  EC50: 75 µM
[3]
  CC50 at 20 h: > 200 µM

## CN(c1ccccc1C(=O)O)S(=O)(=O)c1ccc2c3c(cccc13)C(=O)N2
Vaccinia virus [5]
  IC50: 75 µM
[3]
  CC50 at 20 h: > 200 µM

## COc1ccc2cc3cc(C(=O)NCCN(C)C)oc3nc2c1
Vaccinia virus [2]
  EC50: 75 µM
[3]
  CC50 at 20 h: > 200 µM

## N=C(N)Nc1nc(-c2ccccc2)c2ccccc2n1
Vaccinia virus [5]
  IC50: 21 µM
Vaccinia virus [2]
  EC50: 50 µM
[3]
  CC50 at 20 h: 49 µM

## COc1ccc(Nc2cc(C(F)(F)F)ccc2Cl)c(C(=O)O)c1
Vaccinia virus [5]
  IC50: 29 µM
Vaccinia virus [2]
  EC50: 100 µM
[3]
  CC50 at 20 h: > 200 µM

## Cc1cc(OCC(=O)NC(Cc2c[nH]c3ccccc23)C(=O)O)cc(C)c1Cl (centres undefined)
Vaccinia virus [5]
  IC50: 73 µM
Vaccinia virus [2]
  EC50: 200 µM
[3]
  CC50 at 20 h: > 200 µM

## CCN1CCCC1CNC(=O)c1ccc2c(c1)sc1nc(-c3cccc(OC)c3)cn12 (centres undefined)
Vaccinia virus [5]
  IC50: 47 µM
Vaccinia virus [2]
  EC50: 50 µM
[3]
  CC50 at 20 h: 75 µM

## Cc1ccc2oc(=O)c3cc(C(=O)NCCN4CCCCC4C)sc3c2c1 (centres undefined)
Vaccinia virus [5]
  IC50: 25 µM
Vaccinia virus [2]
  EC50: 50 µM
[3]
  CC50 at 20 h: 147 µM

## CN1CCc2c(-c3cccs3)nc(OCc3ccccc3Br)c(C#N)c2C1
Vaccinia virus [5]
  IC50: 112 µM
Vaccinia virus [2]
  EC50: 40 µM
[3]
  CC50 at 20 h: 82 µM

## O=C(O)c1cc(Cc2ccc(O)c(C(=O)O)c2)ccc1O
Vaccinia virus [5]
  IC50: 51 µM
[3]
  CC50 at 20 h: > 200 µM

## CCN1CCCC1CNC(=O)c1cc2c(=O)n(C)c3ccccc3c2n1C (centres undefined)
Vaccinia virus [1]
  EC50: 98 µM
Vaccinia virus [2]
  EC50: 100 µM
[3]
  CC50 at 20 h: 135 µM
Vaccinia virus [4]
  Activity: inactive

## O=C(O)c1cc(-c2cccs2)nc2ccc(Br)cc12
Vaccinia virus [5]
  IC50: 63 µM
Vaccinia virus [2]
  EC50: 100 µM
[3]
  CC50 at 20 h: > 200 µM

## CC1CCN(CCCNC(=O)c2cc3c(=O)n(C)c4ccccc4c3s2)CC1
Vaccinia virus [5]
  IC50: 19 µM
[3]
  CC50 at 20 h: 75 µM

## CC1=NN(c2cccc(C(=O)O)c2)C(=O)/C1=C\c1ccc(-c2cccc(Cl)c2C)o1
Vaccinia virus [5]
  IC50: 14 µM
Vaccinia virus [2]
  EC50: 50 µM
[3]
  CC50 at 20 h: > 200 µM

## COc1ccc(Nc2nc(N3CCN(C)CC3)nc3ccccc23)c(OC)c1
Vaccinia virus [1]
  EC50: 18 µM
Vaccinia virus [2]
  EC50: 40 µM
[3]
  CC50 at 20 h: 192 µM
Vaccinia virus [4]
  Activity: inactive
